Activity calls are given as the source filed them. The calls are words filed in the database; no cut-off is given here.
Assays:
[1] = system: Salmonella typhimurium; experiment: Inhibition of MeIQ-induced SOS response to alteration in DNA synthesis in Salmonella Typhimurium TA1535 carrying pSK1002 containing umuC'-lacZ fused gene; format: functional, Salmonella enterica subsp. enterica serovar Typhimurium; conditions: Salmonella enterica, read-out: ID50 (the source's name)
Outline: (§1)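 S. typhimurium TA1535/pSK1002 (umuC′-′lacZ fusion on the plasmid). The overnight culture was diluted 50-fold in fresh TGA medium and grown at 37 °C to A600 0.25-0.30. SOS induction was read as β-galactosidase activity in Miller units. The S9 mix used rat liver S9 (phenobarbital/5,6-benzoflavone-pretreated males) with G-6-P, NADH and NADPH cofactors.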

[2] = system: Salmonella typhimurium; experiment: Antimutagenic activity in Salmonella Typhimurium TA1535 carrying pSK1002 containing umuC'-lacZ fused gene assessed as suppression of furyfuramide-induced SOS response to alteration in DNA synthesis at 0.05 mM measured by beta-galactosidase activity by Umu test; format: functional, Salmonella enterica subsp. enterica serovar Typhimurium; outline: as §1
[3] = system: Salmonella typhimurium; experiment: Antimutagenic activity in Salmonella Typhimurium TA1535 carrying pSK1002 containing umuC'-lacZ fused gene assessed as suppression of furyfuramide-induced SOS response to alteration in DNA synthesis measured by beta-galactosidase activity by Umu test; format: functional, organism-based; conditions: Salmonella enterica subsp. enterica serovar Typhimurium; outline: as §1
[4] = system: Salmonella typhimurium; experiment: Antimutagenic activity in Salmonella Typhimurium TA1535 carrying pSK1002 containing umuC'-lacZ fused gene assessed as suppression of Trp-P-1-induced SOS response to alteration in DNA synthesis at 0.6 mM measured by beta-galactosidase activity by Umu test; format: functional, Salmonella enterica subsp. enterica serovar Typhimurium; outline: as §1
[5] = system: Salmonella typhimurium; experiment: Antimutagenic activity in Salmonella Typhimurium TA1535 carrying pSK1002 containing umuC'-lacZ fused gene assessed as suppression of activated MeIQ-induced SOS response to alteration in DNA synthesis at 0.3 mM measured by beta-galactosidase activity by Umu test; format: functional, Salmonella enterica subsp. enterica serovar Typhimurium; outline: as §1
[6] = system: Salmonella typhimurium; experiment: Antimutagenic activity in Salmonella Typhimurium TA1535 carrying pSK1002 containing umuC'-lacZ fused gene assessed as suppression of furyfuramide-induced SOS response to alteration in DNA synthesis at 0.3 mM measured by beta-galactosidase activity by Umu test; format: functional, Salmonella enterica subsp. enterica serovar Typhimurium; outline: as §1
[7] = system: Salmonella typhimurium; experiment: Inhibition of Trp-P-1-induced SOS response to alteration in DNA synthesis in Salmonella Typhimurium TA1535 carrying pSK1002 containing umuC'-lacZ fused gene at 0.6 mM; format: functional, Salmonella enterica subsp. enterica serovar Typhimurium; design: scale not given: the % may be the effect or the level left; outline: as §1
[8] = system: Salmonella typhimurium; experiment: Inhibition of activated Trp-P-1-induced SOS response to alteration in DNA synthesis in Salmonella Typhimurium TA1535 carrying pSK1002 containing umuC'-lacZ fused gene; format: functional, Salmonella enterica subsp. enterica serovar Typhimurium; conditions: Salmonella enterica, read-out: ID50 (the source's name); outline: as §1
[9] = system: Salmonella typhimurium; experiment: Inhibition of activated Trp-P-1-induced SOS response to alteration in DNA synthesis in Salmonella Typhimurium TA1535 carrying pSK1002 containing umuC'-lacZ fused gene at 0.6 mM; format: functional, Salmonella enterica subsp. enterica serovar Typhimurium; design: scale not given: the % may be the effect or the level left; outline: as §1
[10] = system: Salmonella typhimurium; experiment: Antimutagenic activity in Salmonella Typhimurium TA1535 carrying pSK1002 containing umuC'-lacZ fused gene assessed as suppression of MeIQ-induced SOS response to alteration in DNA synthesis at 0.3 mM measured by beta-galactosidase activity by Umu test; format: functional, Salmonella enterica subsp. enterica serovar Typhimurium; outline: as §1
[11] = system: Salmonella typhimurium; experiment: Antimutagenic activity in Salmonella Typhimurium TA1535 carrying pSK1002 containing umuC'-lacZ fused gene assessed as suppression of activated Trp-P-1-induced SOS response to alteration in DNA synthesis at 0.1 mM measured by beta-galactosidase activity by Umu test; format: functional, Salmonella enterica subsp. enterica serovar Typhimurium; outline: as §1
[12] = system: Salmonella typhimurium; experiment: Antimutagenic activity in Salmonella Typhimurium TA1535 carrying pSK1002 containing umuC'-lacZ fused gene assessed as suppression of Trp-P-1-induced SOS response to alteration in DNA synthesis measured by beta-galactosidase activity by Umu test; format: functional, organism-based; conditions: Salmonella enterica subsp. enterica serovar Typhimurium; outline: as §1
[13] = system: Salmonella typhimurium; experiment: Inhibition of activated MeIQ-induced SOS response to alteration in DNA synthesis in Salmonella Typhimurium TA1535 carrying pSK1002 containing umuC'-lacZ fused gene at 0.6 mM; format: functional, Salmonella enterica subsp. enterica serovar Typhimurium; design: scale not given: the % may be the effect or the level left; outline: as §1
[14] = system: Salmonella typhimurium; experiment: Antimutagenic activity in Salmonella Typhimurium TA1535 carrying pSK1002 containing umuC'-lacZ fused gene assessed as suppression of activated MeIQ-induced SOS response to alteration in DNA synthesis at 0.1 mM measured by beta-galactosidase activity by Umu test; format: functional, Salmonella enterica subsp. enterica serovar Typhimurium; outline: as §1
[15] = system: Salmonella typhimurium; experiment: Antimutagenic activity in Salmonella Typhimurium TA1535 carrying pSK1002 containing umuC'-lacZ fused gene assessed as suppression of 0.1 j/M2 UV light-induced SOS response to alteration in DNA synthesis at 0.3 mM measured by beta-galactosidase activity by Umu test; format: functional, Salmonella enterica subsp. enterica serovar Typhimurium; outline: as §1
[16] = system: Salmonella typhimurium; experiment: Antimutagenic activity in Salmonella Typhimurium TA1535 carrying pSK1002 containing umuC'-lacZ fused gene assessed as suppression of 0.1 j/M2 UV light-induced SOS response to alteration in DNA synthesis at 0.1 mM measured by beta-galactosidase activity by Umu test; format: functional, Salmonella enterica subsp. enterica serovar Typhimurium; outline: as §1
[17] = system: Salmonella typhimurium; experiment: Antimutagenic activity in Salmonella Typhimurium TA1535 carrying pSK1002 containing umuC'-lacZ fused gene assessed as suppression of 0.1 j/M2 UV light-induced SOS response to alteration in DNA synthesis at 0.05 mM measured by beta-galactosidase activity by Umu test; format: functional, Salmonella enterica subsp. enterica serovar Typhimurium; outline: as §1
[18] = system: Salmonella typhimurium; experiment: Antimutagenic activity in Salmonella Typhimurium TA1535 carrying pSK1002 containing umuC'-lacZ fused gene assessed as suppression of Trp-P-1-induced SOS response to alteration in DNA synthesis at 0.3 mM measured by beta-galactosidase activity by Umu test; format: functional, Salmonella enterica subsp. enterica serovar Typhimurium; outline: as §1
[19] = system: Salmonella typhimurium; experiment: Inhibition of activated MeIQ-induced SOS response to alteration in DNA synthesis in Salmonella Typhimurium TA1535 carrying pSK1002 containing umuC'-lacZ fused gene; format: functional, Salmonella enterica subsp. enterica serovar Typhimurium; conditions: Salmonella enterica, read-out: ID50 (the source's name); outline: as §1
[20] = system: Salmonella typhimurium; experiment: Antimutagenic activity in Salmonella Typhimurium TA1535 carrying pSK1002 containing umuC'-lacZ fused gene assessed as suppression of Trp-P-1-induced SOS response to alteration in DNA synthesis at 0.1 mM measured by beta-galactosidase activity by Umu test; format: functional, Salmonella enterica subsp. enterica serovar Typhimurium; outline: as §1
[21] = system: Salmonella typhimurium; experiment: Inhibition of furyfuramide-induced SOS response to alteration in DNA synthesis in Salmonella Typhimurium TA1535 carrying pSK1002 containing umuC'-lacZ fused gene at 0.6 mM; format: functional, Salmonella enterica subsp. enterica serovar Typhimurium; design: scale not given: the % may be the effect or the level left; outline: as §1
[22] = system: Salmonella typhimurium; experiment: Inhibition of MeIQ-induced SOS response to alteration in DNA synthesis in Salmonella Typhimurium TA1535 carrying pSK1002 containing umuC'-lacZ fused gene at 0.6 mM; format: functional, Salmonella enterica subsp. enterica serovar Typhimurium; design: scale not given: the % may be the effect or the level left; outline: as §1
[23] = system: Salmonella typhimurium; experiment: Antimutagenic activity in Salmonella Typhimurium TA1535 carrying pSK1002 containing umuC'-lacZ fused gene assessed as suppression of MeIQ-induced SOS response to alteration in DNA synthesis measured by beta-galactosidase activity by Umu test; format: functional, organism-based; conditions: Salmonella enterica subsp. enterica serovar Typhimurium; outline: as §1
[24] = system: Salmonella typhimurium; experiment: Antimutagenic activity in Salmonella Typhimurium TA1535 carrying pSK1002 containing umuC'-lacZ fused gene assessed as suppression of Trp-P-1-induced SOS response to alteration in DNA synthesis at 0.05 mM measured by beta-galactosidase activity by Umu test; format: functional, Salmonella enterica subsp. enterica serovar Typhimurium; outline: as §1
[25] = system: Salmonella typhimurium; experiment: Inhibition of Trp-P-1-induced SOS response to alteration in DNA synthesis in Salmonella Typhimurium TA1535 carrying pSK1002 containing umuC'-lacZ fused gene; format: functional, Salmonella enterica subsp. enterica serovar Typhimurium; conditions: Salmonella enterica, read-out: ID50 (the source's name); outline: as §1
[26] = system: Salmonella typhimurium; experiment: Antimutagenic activity in Salmonella Typhimurium TA1535 carrying pSK1002 containing umuC'-lacZ fused gene assessed as suppression of furyfuramide-induced SOS response to alteration in DNA synthesis at 0.6 mM measured by beta-galactosidase activity by Umu test; format: functional, Salmonella enterica subsp. enterica serovar Typhimurium; outline: as §1
[27] = system: Salmonella typhimurium; experiment: Antimutagenic activity in Salmonella Typhimurium TA1535 carrying pSK1002 containing umuC'-lacZ fused gene assessed as suppression of MeIQ-induced SOS response to alteration in DNA synthesis at 0.1 mM measured by beta-galactosidase activity by Umu test; format: functional, Salmonella enterica subsp. enterica serovar Typhimurium; outline: as §1
[28] = system: Salmonella typhimurium; experiment: Antimutagenic activity in Salmonella Typhimurium TA1535 carrying pSK1002 containing umuC'-lacZ fused gene assessed as suppression of furyfuramide-induced SOS response to alteration in DNA synthesis at 0.1 mM measured by beta-galactosidase activity by Umu test; format: functional, Salmonella enterica subsp. enterica serovar Typhimurium; outline: as §1
[29] = system: Salmonella typhimurium; experiment: Antimutagenic activity in Salmonella Typhimurium TA1535 carrying pSK1002 containing umuC'-lacZ fused gene assessed as suppression of activated Trp-P-1-induced SOS response to alteration in DNA synthesis at 0.3 mM measured by beta-galactosidase activity by Umu test; format: functional, Salmonella enterica subsp. enterica serovar Typhimurium; outline: as §1
[30] = system: Salmonella typhimurium; experiment: Antimutagenic activity in Salmonella Typhimurium TA1535 carrying pSK1002 containing umuC'-lacZ fused gene assessed as suppression of activated MeIQ-induced SOS response to alteration in DNA synthesis at 0.6 mM measured by beta-galactosidase activity by Umu test; format: functional, Salmonella enterica subsp. enterica serovar Typhimurium; outline: as §1
[31] = system: Salmonella typhimurium; experiment: Antimutagenic activity in Salmonella Typhimurium TA1535 carrying pSK1002 containing umuC'-lacZ fused gene assessed as suppression of 0.1 j/M2 UV light-induced SOS response to alteration in DNA synthesis at 0.6 mM measured by beta-galactosidase activity by Umu test; format: functional, Salmonella enterica subsp. enterica serovar Typhimurium; outline: as §1
[32] = system: Salmonella typhimurium; experiment: Antimutagenic activity in Salmonella Typhimurium TA1535 carrying pSK1002 containing umuC'-lacZ fused gene assessed as suppression of activated Trp-P-1-induced SOS response to alteration in DNA synthesis at 0.6 mM measured by beta-galactosidase activity by Umu test; format: functional, Salmonella enterica subsp. enterica serovar Typhimurium; outline: as §1
[33] = system: Salmonella typhimurium; experiment: Antimutagenic activity in Salmonella Typhimurium TA1535 carrying pSK1002 containing umuC'-lacZ fused gene assessed as suppression of MeIQ-induced SOS response to alteration in DNA synthesis at 0.6 mM measured by beta-galactosidase activity by Umu test; format: functional, Salmonella enterica subsp. enterica serovar Typhimurium; outline: as §1
[34] = system: Salmonella typhimurium; experiment: Antimutagenic activity in Salmonella Typhimurium TA1535 carrying pSK1002 containing umuC'-lacZ fused gene assessed as suppression of activated MeIQ-induced SOS response to alteration in DNA synthesis at 0.05 mM measured by beta-galactosidase activity by Umu test; format: functional, Salmonella enterica subsp. enterica serovar Typhimurium; outline: as §1
[35] = system: Salmonella typhimurium; experiment: Antimutagenic activity in Salmonella Typhimurium TA1535 carrying pSK1002 containing umuC'-lacZ fused gene assessed as suppression of MeIQ-induced SOS response to alteration in DNA synthesis at 0.05 mM measured by beta-galactosidase activity by Umu test; format: functional, Salmonella enterica subsp. enterica serovar Typhimurium; outline: as §1
[36] = system: Salmonella typhimurium; experiment: Antimutagenic activity in Salmonella Typhimurium TA1535 carrying pSK1002 containing umuC'-lacZ fused gene assessed as suppression of activated Trp-P-1-induced SOS response to alteration in DNA synthesis at 0.05 mM measured by beta-galactosidase activity by Umu test; format: functional, Salmonella enterica subsp. enterica serovar Typhimurium; outline: as §1

- IC50 [1]: 40 µM
- IC50 [8]: 340 µM
- IC50 [19]: 300 µM
- IC50 [25]: 160 µM
Structure (SMILES): COc1cc(-c2cc(=O)c3c(OC)c(OC)c(OC)c(OC)c3o2)ccc1O
- Activity [2]: 551.2 Miller_unit
- Activity [3]: Active
- Activity [4]: 168.9 Miller_unit
- Activity [5]: 243.5 Miller_unit
- Activity [6]: 489.9 Miller_unit
- Activity [7]: 72.4%
- Activity [9]: 76.4%
- Activity [10]: 195.3 Miller_unit
- Activity [11]: 233.2 Miller_unit
- Activity [12]: Active
- Activity [13]: 58.2%
- Activity [14]: 376.3 Miller_unit
- Activity [15]: 563.5 Miller_unit
- Activity [16]: 551.9 Miller_unit
- Activity [17]: 574.1 Miller_unit
- Activity [18]: 219.1 Miller_unit
- Activity [20]: 285.4 Miller_unit
- Activity [21]: 28.7%
- Activity [22]: 80.9%
- Activity [23]: Active
- Activity [24]: 299.6 Miller_unit
- Activity [26]: 443.7 Miller_unit
- Activity [27]: 232.6 Miller_unit
- Activity [28]: 511.2 Miller_unit
- Activity [29]: 182.4 Miller_unit
- Activity [30]: 224.2 Miller_unit
- Activity [31]: 495.7 Miller_unit
- Activity [32]: 118.5 Miller_unit
- Activity [33]: 163.9 Miller_unit
- Activity [34]: 394 Miller_unit
- Activity [35]: 267.7 Miller_unit
- Activity [36]: 283.7 Miller_unit

— ChEMBL document CHEMBL1148948, “Biotransformation of nobiletin by Aspergillus niger and the antimutagenic activity of a metabolite, 4'-hydroxy-5,6,7,8,3'-pentamethoxyflavone” (2004)
